Values after ≈ are worked out from the molar mass of the structure shown.
Assays:
HepG2 = assay: Cytotoxicity against human HepG2 cells after 48 hrs by MTT assay; format: cell-based; conditions: HepG2, 48 h
Procedure, shortened: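 HepG2 cells grown in RPMI1640 with 10% FBS; about 4×10⁴ cells per well seeded in MEM, incubated 24 h at 37 ℃ in 5% CO₂, then exposed to compounds at indicated final concentrations for 48 h. MTT added (final 0.5 mg/mL) for 4 h at 37 ℃, formazan dissolved in DMSO, absorbance read at 492 nm. Triplicate runs; IC50 as mean ± SD.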

[1] = Intrinsic clearance in human liver microsomes at 1.5 uM pretreated for 5 mins followed by NADPH addition measured after 5 to 45 mins by LC-MS analysis; format: ADME, microsome; conditions: read-out: CLH
Procedure, shortened: (§1)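 Human liver microsomes with 1.5 µM compound in a 0.75 mg/mL microsome mix were pre-warmed at 37 °C for 5 min. Reaction started with NADPH (6 mM stock). Samples were quenched with acetonitrile plus internal standard at 0, 5, 15, 30 and 45 min, then read by LC/MS, in duplicate. T1/2 = ln(2)/k from the log-linear slope; Clint derived from T1/2; % remaining read at 45 min.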

Enterococcus faecium [2] = assay: Antibacterial activity against vancomycin-resistant Enterococcus faecium by broth liquid microdilution method; format: functional
Procedure, shortened: (§2)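 Isolates were identified on an automated MicroScan WalkAway 96 system. Susceptibility was tested by broth microdilution following CLSI guidelines. MIC was taken as the lowest concentration giving complete inhibition of bacterial growth. S. aureus ATCC 29213 served as the control strain.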

Enterococcus faecalis [3] = assay: Antibacterial activity against linezolid-resistant Enterococcus faecalis by broth liquid microdilution method; format: functional; procedure, shortened: as §2
Staphylococcus aureus [4] = assay: Antibacterial activity against methicillin-resistant Staphylococcus aureus clinical isolates by broth liquid microdilution method; format: functional; procedure, shortened: as §2
[5] = target: T1, MAO-A (amine oxidase [flavin-containing] A) (Homo sapiens, UniProt P21397); assay: Inhibition of recombinant human MAOA expressed in baculovirus infected Sf9 insect cells at 30 uM using luciferin derived substrate pretreated for 15 mins followed by substrate addition and measured after 60 mins by luminescence assay relative to control; conditions: probe luciferin derived substrate
T1 sequence (P21397 whole entry): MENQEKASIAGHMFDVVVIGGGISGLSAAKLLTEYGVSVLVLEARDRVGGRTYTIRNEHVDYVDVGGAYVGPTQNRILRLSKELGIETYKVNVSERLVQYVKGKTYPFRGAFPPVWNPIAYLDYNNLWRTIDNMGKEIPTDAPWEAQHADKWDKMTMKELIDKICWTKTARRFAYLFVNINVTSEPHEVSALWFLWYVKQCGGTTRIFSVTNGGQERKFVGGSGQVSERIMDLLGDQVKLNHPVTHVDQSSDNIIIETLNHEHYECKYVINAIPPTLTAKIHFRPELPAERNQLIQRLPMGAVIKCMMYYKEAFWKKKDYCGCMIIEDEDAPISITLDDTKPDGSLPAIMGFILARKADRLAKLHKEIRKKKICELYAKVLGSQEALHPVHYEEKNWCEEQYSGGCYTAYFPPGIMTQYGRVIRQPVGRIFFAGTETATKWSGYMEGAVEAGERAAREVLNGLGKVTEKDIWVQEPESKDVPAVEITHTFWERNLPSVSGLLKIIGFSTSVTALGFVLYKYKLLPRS
Procedure, shortened: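 Human recombinant MAO-A with MAO-Glo luminescent kit. Compounds in DMSO (final 1% DMSO) preincubated with enzyme 15 min at room temperature, then luciferin derivative substrate added and reacted 60 min at room temperature. Luciferase detection reagent added for 20 min before luminescence read. Buffer replacing enzyme served as 100% inhibition control and DMSO as no-inhibition control; percent inhibition calculated against both.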

Enterococcus faecalis [6] = assay: Antibacterial activity against linezolid-resistant Enterococcus faecalis clinical isolates by broth liquid microdilution method; format: functional; procedure, shortened: as §2
[7] = Stability in human liver microsomes assessed as parent compound remaining at 1.5 uM pretreated for 5 mins followed by NADPH addition measured after 45 mins by LC-MS analysis; format: ADME, microsome; conditions: read-out: Stability; procedure, shortened: as §1
[8] = Half life in human liver microsomes at 1.5 uM in presence of NADPH by LC-MS analysis; format: ADME, microsome; procedure, shortened: as §1
Enterococcus faecium [9] = assay: Antibacterial activity against vancomycin-resistant Enterococcus faecium clinical isolates by broth liquid microdilution method; format: functional; procedure, shortened: as §2
Staphylococcus aureus [10] = assay: Antibacterial activity against methicillin-sensitive Staphylococcus aureus by broth liquid microdilution method; format: functional; procedure, shortened: as §2
Staphylococcus aureus [11] = assay: Antibacterial activity against Staphylococcus aureus ATCC 29213 by broth liquid microdilution method; format: functional; procedure, shortened: as §2
Staphylococcus aureus [12] = assay: Antibacterial activity against methicillin-sensitive Staphylococcus aureus clinical isolates by broth liquid microdilution method; format: functional; procedure, shortened: as §2
Staphylococcus aureus [13] = assay: Antibacterial activity against methicillin-resistant Staphylococcus aureus by broth liquid microdilution method; format: functional; procedure, shortened: as §2
Staphylococcus aureus [14] = assay: Potency index, ratio of linezolid MIC to test compound MIC for Staphylococcus aureus ATCC 29213; format: functional
Procedure, shortened: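 MIC by broth microdilution per CLSI guidelines, taken as the lowest concentration giving complete growth inhibition; isolates identified on MicroScan WalkAway 96; S. aureus ATCC29213 used as control strain. Index expressed as linezolid MIC divided by test compound MIC.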

Staphylococcus aureus [15] = assay: Potency index, ratio of linezolid MIC to test compound MIC for methicillin-sensitive Staphylococcus aureus; format: functional

| Structure (SMILES) | IC50 (HepG2) | CLint scaled at 1.5 µM [1] | MIC (Enterococcus faecium [2]) | MIC (Enterococcus faecalis [3]) | MIC50 (Staphylococcus aureus [4]) | MIC90 (Staphylococcus aureus [4]) | inhibition at 1 h, 30 µM [5] | MIC (Enterococcus faecalis [6]) | MIC50 (Enterococcus faecalis [6]) | MIC90 (Enterococcus faecalis [6]) | remaining at 0.75 h, 1.5 µM [7] | MIC (Enterococcus faecium [9]) | MIC50 (Enterococcus faecium [9]) | MIC90 (Enterococcus faecium [9]) | MIC (Staphylococcus aureus [10]) | MIC (Staphylococcus aureus [11]) | MIC (Staphylococcus aureus [12]) | MIC50 (Staphylococcus aureus [12]) | MIC90 (Staphylococcus aureus [12]) | MIC (Staphylococcus aureus [13]) | also measured |
| --- | --- | --- | --- | --- | --- | --- | --- | --- | --- | --- | --- | --- | --- | --- | --- | --- | --- | --- | --- | --- | --- |
| CC(=O)NC[C@H]1CN(c2ccc(-c3ccc(/C=N/N4CCN(C(=O)CO)CC4)cc3)c(F)c2)C(=O)O1 | 4.66 µM | 2.62 mL/min/kg | 0.0675 µg/mL (≈ 0.136 µM) | 0.0675 µg/mL (≈ 0.136 µM) | 0.0625 µg/mL (≈ 0.126 µM) | 0.125 µg/mL (≈ 0.251 µM) | 80% | 0.0625 to 0.125 µg/mL (≈ 0.126 to 0.251 µM) | 0.125 µg/mL (≈ 0.251 µM) | 0.25 µg/mL (≈ 0.502 µM) | 93.9% | 0.0625 to 0.5 µg/mL (≈ 0.126 to 1 µM) | 0.125 µg/mL (≈ 0.251 µM) | 0.25 µg/mL (≈ 0.502 µM) | 0.0675 µg/mL (≈ 0.136 µM) | 0.0675 µg/mL (≈ 0.136 µM) | 0.0625 to 0.125 µg/mL (≈ 0.126 to 0.251 µM) | 0.0625 µg/mL (≈ 0.126 µM) | 0.125 µg/mL (≈ 0.251 µM) | 0.0675 µg/mL (≈ 0.136 µM) | half-life at 1.5 µM [8]: 11.1 h |
| CC(=O)NC[C@H]1CN(c2ccc(-c3ccc(/C=N/N4CCSCC4)cc3)c(F)c2)C(=O)O1 |  |  | 0.0675 µg/mL (≈ 0.148 µM) | 0.0675 µg/mL (≈ 0.148 µM) | 0.125 µg/mL (≈ 0.274 µM) | 0.25 µg/mL (≈ 0.548 µM) | 81% | 0.0625 to 0.25 µg/mL (≈ 0.137 to 0.548 µM) | 0.125 µg/mL (≈ 0.274 µM) | 0.5 µg/mL (≈ 1.1 µM) |  | 0.0625 to 0.5 µg/mL (≈ 0.137 to 1.1 µM) | 0.15 µg/mL (≈ 0.329 µM) | 0.5 µg/mL (≈ 1.1 µM) | 0.0675 µg/mL (≈ 0.148 µM) | 0.0675 µg/mL (≈ 0.148 µM) | 0.0625 to 0.25 µg/mL (≈ 0.137 to 0.548 µM) | 0.125 µg/mL (≈ 0.274 µM) | 0.25 µg/mL (≈ 0.548 µM) | 0.0675 µg/mL (≈ 0.148 µM) | Ratio (Staphylococcus aureus [14]): 15 - 30; Ratio (Staphylococcus aureus [15]): 15 - 30 |
| CC(=O)NC[C@H]1CN(c2ccc(-c3ccc(/C=N/N4CCN(C)CC4)cc3)c(F)c2)C(=O)O1 | 0.82 µM | 23.9 mL/min/kg | 0.0675 µg/mL (≈ 0.149 µM) | 0.0675 µg/mL (≈ 0.149 µM) | 0.0625 µg/mL (≈ 0.138 µM) | 0.125 µg/mL (≈ 0.276 µM) | 71% | 0.0625 to 0.25 µg/mL (≈ 0.138 to 0.551 µM) | 0.125 µg/mL (≈ 0.276 µM) | 0.125 µg/mL (≈ 0.276 µM) | 64.7% | 0.0625 to 0.5 µg/mL (≈ 0.138 to 1.1 µM) | 0.25 µg/mL (≈ 0.551 µM) | 0.5 µg/mL (≈ 1.1 µM) | 0.0675 µg/mL (≈ 0.149 µM) | 0.0675 µg/mL (≈ 0.149 µM) | 0.0625 to 0.25 µg/mL (≈ 0.138 to 0.551 µM) | 0.0625 µg/mL (≈ 0.138 µM) | 0.125 µg/mL (≈ 0.276 µM) | 0.0675 µg/mL (≈ 0.149 µM) | Ratio (Staphylococcus aureus [14]): 15 - 30; half-life at 1.5 µM [8]: 1.21 h; Ratio (Staphylococcus aureus [15]): 15 - 30 |
| CC(=O)NC[C@H]1CN(c2ccc(N3CCOCC3)c(F)c2)C(=O)O1 [LINEZOLID] | > 25 µM |  | 2 µg/mL (≈ 5.93 µM) | > 16 µg/mL | 2 µg/mL (≈ 5.93 µM) | 4 µg/mL (≈ 11.9 µM) | 74% | > 16 µg/mL | > 16 µg/mL | > 16 µg/mL | 104% | 1 to 4 µg/mL (≈ 2.96 to 11.9 µM) | 2 µg/mL (≈ 5.93 µM) | 4 µg/mL (≈ 11.9 µM) | 1 µg/mL (≈ 2.96 µM) | 1 µg/mL (≈ 2.96 µM) | 1 to 2 µg/mL (≈ 2.96 to 5.93 µM) | 2 µg/mL (≈ 5.93 µM) | 2 µg/mL (≈ 5.93 µM) | 1 µg/mL (≈ 2.96 µM) | MIC (Staphylococcus aureus [4]): 1 to 4 µg/mL (≈ 2.96 to 11.9 µM) |

— ChEMBL document CHEMBL4265926, “Synthesis and antibacterial activity evaluation of novel biaryloxazolidinone analogues containing a hydrazone moiety as promising antibacterial agents” (Eur J Med Chem, 2018)
